Publication PMC9801203 (Poultry Science, 2022)
Where two headings read alike, the source gives them in different places. Marks after values point to notes of the source that are not given here.

Tests used:
[1] = tested on: human liver carcinoma cell line HepG2; settings: HepG2 cells; ref Cramer et al. (2010); cited from earlier work
[2] = toxin levels in tissues of hatched chicks after in ovo injection; format: in vivo, Gallus gallus domesticus; settings: for Toxin level in heart / Toxin level in kidneys / Toxin level in liver / Toxin level in serum / Toxin level in yolk sac: hatched chicks, mean ± SD; for presence as potential metabolite of OTA and 2’R-OTA in isolated organs: chicks after in ovo injection of OTA or 2’R-OTA
Procedure, shortened: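 Eggs (30/group) punctured with a 0.5 mm needle, injected with test compound at 0.25, 0.50 or 0.75 µg/egg in 50 µL ultra-pure water, sealed; incubated 37.5–38.5°C, 50–60% RH, turned 45° every 2 h. Hatched chicks decapitated; serum and tissues (200 mg) deconjugated with β-glucuronidase/arylsulfatase overnight at 37°C, acetonitrile-based extraction, ¹³C₂₀-OTA internal standard, HPLC-MS/MS positive mode.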

[3] = tested on: chicken embryo fibroblasts cell line SL-29 (ATCC CRL1590); assay: MTT cytotoxicity assay, 48 h exposure; format: cell-based, Gallus gallus
Procedure, shortened: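 SL-29 chicken embryo fibroblasts were grown in DMEM with 5% FBS, 5% tryptose phosphate broth, 2 mM L-glutamine and penicillin/streptomycin at 37°C and 5% CO2. Cells were exposed to a ten-point twofold dilution series for 48 h at 37°C and 5% CO2. MTT (5 mg/mL stock in PBS) was added for 4 h and removed. Formazan was dissolved in DMSO and absorbance read at 510 nm. Samples below 50% were considered toxic.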

[4] = humans, calculated; ref Sueck et al. (2019b); cited from earlier work
chicken embryos [5] = format: in vivo, Gallus gallus domesticus; settings: for effect on chick quality (in words): compared with control group; for Early dead embryos: embryos dead up to 7 d of incubation; for Late dead embryos: embryos died after 7 d of incubation; for Hatchability: hatchability of fertile eggs; for BW: hatched chicks; for BW / Chicks quality: Average score of chicks with score <100: mean ± SD; for Chicks quality: Average score of all chicks: maximum score 100, mean ± SD
Procedure, shortened: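 Hatching eggs in groups of 30 per repetition: one control without puncture, one punctured without injection. A 0.5 mm needle puncture delivered 0.25, 0.50 or 0.75 µg/egg in 50 µL ultrapure water (sonicated, autoclaved 108°C, 3 min); the site was sealed with plaster. Incubation at 37.5–38.5°C and 50–60% RH, turned 45° every 2 h. Candling at days 6 and 18; early deaths ≤7 d. Hatched chicks were weighed and quality-scored (maximum 100).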

[6] = chickens; ref Galtier et al., 1981; cited from earlier work
IHKE cells = settings: cytotoxicity, ref Bittner et al., 2015; cited from earlier work
embryos of Danio rerio = settings: ref Haq et al., 2016; cited from earlier work
[7] = pigs; ref Harwig et al., 1983; cited from earlier work
chicken embryos [8] = settings: 1 µg/egg, after 9 d of incubation; ref Hassan et al. (2012a); cited from earlier work
HeLa cells = settings: acute toxicity, ref Xiao et al., 1996; cited from earlier work
[9] = tested on: serum-free cultures of embryonic brains of Tetra SL chick stage 29; settings: 8-day exposure, embryonic chick brain cultures; ref Bruinink et al. (1998); cited from earlier work
[10] = MTT reduction, SL-29 cells, 48 h exposure

In the case of `C[C@@H]1Cc2c(Cl)cc(C(=O)N[C@H](Cc3ccccc3)C(=O)O)c(O)c2C(=O)O1` [2’R-OTA, 2’R-ochratoxin A], the “cytotoxic effect relative to OTA” value [1] is given as “approx. Tenfold lower cytotoxic effect”, the “Toxin level in heart” value ([2]; in ovo injection 0.25 µg/egg) is given as 0.00 ± 0.00a µg/kg and the “Toxin level in kidneys” value ([2]; in ovo injection 0.25 µg/egg) is given as 1.18 ± 0.07b µg/kg. The “Toxin level in liver” value ([2]; in ovo injection 0.25 µg/egg) was 1.11 ± 0.02b µg/kg, the “Toxin level in serum” value ([2]; in ovo injection 0.25 µg/egg) was 0.38 ± 0.00 µg·days/kg and the “Toxin level in yolk sac” value ([2]; in ovo injection 0.25 µg/egg) was 4.65 ± 0.04b µg/kg. The “Toxin level in heart” value ([2]; in ovo injection 0.50 µg/egg) was 0.32 ± 0.02c µg/kg, the “Toxin level in kidneys” value ([2]; in ovo injection 0.50 µg/egg) was 1.59 ± 0.07c µg/kg and the “Toxin level in liver” value ([2]; in ovo injection 0.50 µg/egg) was 2.81 ± 0.16c µg/kg. For the same molecule, the “Toxin level in serum” value ([2]; in ovo injection 0.50 µg/egg) was 0.30 ± 0.00c µg/kg, the “Toxin level in yolk sac” value ([2]; in ovo injection 0.50 µg/egg) was 7.52 ± 0.26 µg·days/kg and the “Toxin level in heart” value ([2]; in ovo injection 0.75 µg/egg) was 0.87 ± 0.02e µg/kg. For the same molecule, the “Toxin level in kidneys” value ([2]; in ovo injection 0.75 µg/egg) was 5.19 ± 0.14f µg/kg, the “Toxin level in liver” value ([2]; in ovo injection 0.75 µg/egg) was 12.68 ± 0.10f µg/kg and the “Toxin level in serum” value ([2]; in ovo injection 0.75 µg/egg) was 1.87 ± 0.02f µg/kg. For the same molecule, the “Toxin level in yolk sac” value ([2]; in ovo injection 0.75 µg/egg) was 19.83 ± 0.63g µg/kg, the IC50 [3, 10] was 6.54 µM and the biological half-life [4] was “approx. 6 mo”. For the same molecule, the “effect on chick quality (in words)” value (chicken embryos [5]) was “did not reduce chick quality”, the “Chicks quality: Chicks with score 100” value (chicken embryos [5]; in ovo injection 0.25 µg/egg) was 96.6%^c and the Early dead embryos (chicken embryos [5]; in ovo injection 0.25 µg/egg) was 14.4%^bc. For the same molecule, the Late dead embryos (chicken embryos [5]; in ovo injection 0.25 µg/egg) was 6.6%^b, the Hatchability (chicken embryos [5]; in ovo injection 0.25 µg/egg) was 61.1%^b and the BW (chicken embryos [5]; in ovo injection 0.25 µg/egg) was 41.83 ± 2.54^a g. The “Chicks quality: Average score of all chicks” value (“Chicks quality … of all chicks” for short) (chicken embryos [5]; in ovo injection 0.25 µg/egg) was 98.97 ± 5.57^b, the “Chicks quality: Average score of chicks with score <100” value (shortened to “Chicks quality … with score <100”) (chicken embryos [5]; in ovo injection 0.25 µg/egg) was 80.00 ± 0.00^a and the “Chicks quality: Chicks with score 100” value (chicken embryos [5]; in ovo injection 0.50 µg/egg) was 68.6%^ab. The Early dead embryos (chicken embryos [5]; in ovo injection 0.50 µg/egg) was 15.5%^bc, the Late dead embryos (chicken embryos [5]; in ovo injection 0.50 µg/egg) was 4.4%^b and the Hatchability (chicken embryos [5]; in ovo injection 0.50 µg/egg) was 58.9%^b. For the same molecule, the BW (chicken embryos [5]; in ovo injection 0.50 µg/egg) was 41.59 ± 2.91^a g, the “Chicks quality … of all chicks” value (chicken embryos [5]; in ovo injection 0.50 µg/egg) was 96.03 ± 8.37^ab and the “Chicks quality … with score <100” value (chicken embryos [5]; in ovo injection 0.50 µg/egg) was 87.36 ± 10.85^a. The “Chicks quality: Chicks with score 100” value (chicken embryos [5]; in ovo injection 0.75 µg/egg) was 70.8%^b, the Early dead embryos (chicken embryos [5]; in ovo injection 0.75 µg/egg) was 21.1%^c and the Late dead embryos (chicken embryos [5]; in ovo injection 0.75 µg/egg) was 11.1%^c. The Hatchability (chicken embryos [5]; in ovo injection 0.75 µg/egg) was 46.7%^b, the BW (chicken embryos [5]; in ovo injection 0.75 µg/egg) was 42.43 ± 2.90^a g and the “Chicks quality … of all chicks” value (chicken embryos [5]; in ovo injection 0.75 µg/egg) was 94.08 ± 14.62^ab. The “Chicks quality … with score <100” value (chicken embryos [5]; in ovo injection 0.75 µg/egg) was 79.71 ± 21.88^ab.

In the case of `C[C@@H]1Cc2c(Cl)cc(C(=O)N[C@@H](Cc3ccccc3)C(=O)O)c(O)c2C(=O)O1` [OTA, ochratoxin A], the half-life [6] is given as 4.1 h, the IC50 (IHKE cells) is given as 0.5 µM and the “Toxin level in heart” value ([2]; in ovo injection 0.25 µg/egg) is given as 0.00 ± 0.00a µg/kg. For the same molecule, the “Toxin level in kidneys” value ([2]; in ovo injection 0.25 µg/egg) was 2.70 ± 0.07 µg·days/kg, the “Toxin level in liver” value ([2]; in ovo injection 0.25 µg/egg) was 4.37 ± 0.04 µg·days/kg and the “Toxin level in serum” value ([2]; in ovo injection 0.25 µg/egg) was 0.22 ± 0.00b µg/kg. For the same molecule, the “Toxin level in yolk sac” value ([2]; in ovo injection 0.25 µg/egg) was 7.04 ± 0.08c µg/kg, the “Toxin level in heart” value ([2]; in ovo injection 0.50 µg/egg) was 0.25 ± 0.01b µg/kg and the “Toxin level in kidneys” value ([2]; in ovo injection 0.50 µg/egg) was 4.56 ± 0.21e µg/kg. The “Toxin level in liver” value ([2]; in ovo injection 0.50 µg/egg) was 7.12 ± 0.19e µg/kg, the “Toxin level in serum” value ([2]; in ovo injection 0.50 µg/egg) was 0.31 ± 0.00c µg/kg and the “Toxin level in yolk sac” value ([2]; in ovo injection 0.50 µg/egg) was 10.43 ± 0.21e µg/kg. For the same molecule, the “Toxin level in heart” value ([2]; in ovo injection 0.75 µg/egg) was 0.59 ± 0.01 µg·days/kg, the “Toxin level in kidneys” value ([2]; in ovo injection 0.75 µg/egg) was 11.83 ± 0.35g µg/kg and the “Toxin level in liver” value ([2]; in ovo injection 0.75 µg/egg) was 16.02 ± 0.28g µg/kg. The “Toxin level in serum” value ([2]; in ovo injection 0.75 µg/egg) was 0.61 ± 0.01e µg/kg, the “Toxin level in yolk sac” value ([2]; in ovo injection 0.75 µg/egg) was 12.40 ± 0.31f µg/kg and the IC50 ([3]; Gallus gallus, Fibroblast, 48 h) was 0.24 µM. The “teratogenicity and mortality (in words)” value (embryos of Danio rerio) was “high OTA teratogenicity”, the “order of organs in which the toxin accumulated” value [7] was “kidneys > liver > muscle tissue and fat” and the “embryo defect: beak hypoplasia” value (chicken embryos [8]) was 45%. The “embryo defect: beak retrognathism” value (chicken embryos [8]) was 12%, the “embryo defect: cleft spine” value (chicken embryos [8]) was 10% and the “embryo defect: exencephaly” value (chicken embryos [8]) was 4%. For the same molecule, the “embryo defect: microphthalmia” value (chicken embryos [8]) was 35%, the “embryo defect: no eye development” value (chicken embryos [8]) was 49% and the “embryo defect: nonunited abdominal integuments” value (chicken embryos [8]) was 8%. The “embryo defect: reduced body weight” value (chicken embryos [8]) was 15%, the biological half-life [4] was 1 mo and the “effect on chick quality (in words)” value (chicken embryos [5]) was “considerably reduced the number of chicks with a score of 100”. For the same molecule, the “Chicks quality: Chicks with score 100” value (chicken embryos [5]; in ovo injection 0.25 µg/egg) was 82.7%^bc, the Early dead embryos (chicken embryos [5]; in ovo injection 0.25 µg/egg) was 12.2%^b and the Late dead embryos (chicken embryos [5]; in ovo injection 0.25 µg/egg) was 4.4%^b. The Hatchability (chicken embryos [5]; in ovo injection 0.25 µg/egg) was 58.9%^b, the BW (chicken embryos [5]; in ovo injection 0.25 µg/egg) was 41.53 ± 3.06^a g and the “Chicks quality … of all chicks” value (chicken embryos [5]; in ovo injection 0.25 µg/egg) was 97.02 ± 9.51^b. The “Chicks quality … with score <100” value (chicken embryos [5]; in ovo injection 0.25 µg/egg) was 82.78 ± 17.33^a, the Early dead embryos (chicken embryos [5]; in ovo injection 0.50 µg/egg) was 12.2%^b and the Late dead embryos (chicken embryos [5]; in ovo injection 0.50 µg/egg) was 8.9%^b. The Hatchability (chicken embryos [5]; in ovo injection 0.50 µg/egg) was 50.0%^ab, the BW (chicken embryos [5]; in ovo injection 0.50 µg/egg) was 41.59 ± 3.12^a g and the “Chicks quality … of all chicks” value (chicken embryos [5]; in ovo injection 0.50 µg/egg) was 98.77 ± 4.52^b. For the same molecule, the “Chicks quality … with score <100” value (chicken embryos [5]; in ovo injection 0.50 µg/egg) was 88.00 ± 9.27^a, the “Chicks quality: Chicks with score 100” value (chicken embryos [5]; in ovo injection 0.75 µg/egg) was 63.3%^a and the Early dead embryos (chicken embryos [5]; in ovo injection 0.75 µg/egg) was 31.1%^d. For the same molecule, the Late dead embryos (chicken embryos [5]; in ovo injection 0.75 µg/egg) was 4.4%^b, the Hatchability (chicken embryos [5]; in ovo injection 0.75 µg/egg) was 35.6%^a and the BW (chicken embryos [5]; in ovo injection 0.75 µg/egg) was 41.42 ± 3.71^a g. The “Chicks quality … of all chicks” value (chicken embryos [5]; in ovo injection 0.75 µg/egg) was 91.03 ± 19.55^a, the “Chicks quality … with score <100” value (chicken embryos [5]; in ovo injection 0.75 µg/egg) was 75.55 ± 26.30^b and the IC50 (HeLa cells) was 5 µM.

With `C[C@@H]1Cc2ccc(C(=O)N[C@@H](Cc3ccccc3)C(=O)O)c(O)c2C(=O)O1` [OTB, ochratoxin B] the “presence as potential metabolite of OTA and 2’R-OTA in isolated organs” value [2] was “not found in any of the organs tested above the LOD” and the IC50 [3, 10] was 7.96 µM.

In the case of `C[C@@H]1Cc2c(Cl)cc(C(=O)O)c(O)c2C(=O)O1` [OTα, α-ochratoxin], the “neurotoxic effects not observed up to (concentration)” value [9] is listed as ≥ 15 µM, the “nontoxic up to (concentration)” value (IHKE cells) is listed as ≥ 50 µM and the “presence as potential metabolite of OTA and 2’R-OTA in isolated organs” value [2] is listed as “not found in any of the organs tested above the LOD”. The IC50 [3, 10] was 5.26 µM, the “teratogenicity and mortality (in words)” value (embryos of Danio rerio) was “negligible teratogenicity and mortality” and the IC50 (HeLa cells) was 560 µM.
